Article PMC3037833 (Angewandte Chemie (International ed. in English), 2010)
Where two headings read alike, the source gives them in different places. No end group written: not given here.

T1: N1P1 (NHERF1 PDZ domain 1) (Homo sapiens, UniProt O14745)
T1 sequence (O14745 14-94 limits assumed): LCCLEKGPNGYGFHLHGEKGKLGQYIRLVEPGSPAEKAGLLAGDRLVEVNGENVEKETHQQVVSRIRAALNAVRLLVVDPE

T2: N1P2 (NHERF1 PDZ domain 2) (Homo sapiens, UniProt O14745)
T2 sequence (O14745 154-234 limits assumed): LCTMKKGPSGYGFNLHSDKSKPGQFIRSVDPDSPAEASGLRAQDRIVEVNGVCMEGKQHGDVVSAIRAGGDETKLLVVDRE

T3: iCAL056 (N-terminal cysteine on peptide)
T3 chain: MQTSKI

T4: iCAL356 (N-terminal cysteine on peptide)
T4 chain: WQTSII

T5: iCAL3610
T5 chain: ANSRWPTSII

T6: SSR56 (Homo sapiens, N-terminal cysteine on peptide)
T6 chain: MQTSKL

T7: SSR510 (Homo sapiens)
T7 chain: ANGLMQTSKL

T8: iCAL366 (N-terminal cysteine on peptide)
T8 chain: WPTSII

T9: CFTR10 (Homo sapiens)
T9 chain: TEEEVQDTRL

T10: iCAL066 (N-terminal cysteine on peptide)
T10 chain: MQTSII

T11: iCAL368
T11 chain: SRWPTSII

T12: F*-iCAL36
T12 chain: fluorescein-ANSRWPTSII


Columns and labels:
[1] = molecular target: T1, N1P1 (NHERF1 PDZ domain 1); assay: Fluorescence polarization; format: binding
Outline: (§1)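 Test peptides were assayed by fluorescence polarization inhibition for binding to the isolated PDZ domain; the same format was applied across the five CFTR-associated PDZ domains.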

[2] = molecular target: T2, N1P2 (NHERF1 PDZ domain 2); assay: Fluorescence polarization; format: binding
Outline: as §1

[3] = molecular target: N2P2 (NHERF2 PDZ domain 2) (Homo sapiens, UniProt Q15599); assay: Fluorescence polarization; format: binding
[4] = molecular target: N2P1 (NHERF2 PDZ domain 1) (Homo sapiens, UniProt Q15599); assay: Fluorescence polarization; format: binding
[5] = molecular target: T3, iCAL056; assay: fluorescence polarization competition
[6] = molecular target: T4, iCAL356; assay: fluorescence polarization competition
[7] = molecular target: T5, iCAL3610; assay: fluorescence polarization competition
[8] = molecular target: T6, SSR56; assay: fluorescence polarization competition
[9] = molecular target: T7, SSR510; assay: fluorescence polarization competition
[10] = molecular target: T8, iCAL366; assay: fluorescence polarization competition
[11] = molecular target: T9, CFTR10; assay: fluorescence polarization competition
[12] = molecular target: T10, iCAL066; assay: fluorescence polarization competition
[13] = molecular target: T11, iCAL368; assay: fluorescence polarization competition
[14] = molecular target: T12, F*-iCAL36; assay: fluorescence polarization

Molecule | Ki ([1]; SD) | Ki ([2]; SD) | Ki ([3]; SD) | Ki ([4]; SD) | Ki [3] | Ki [4] | Ki [1] | Ki [2] | Ki [5] | Ki [6] | Ki [7] | Ki [8] | Ki [9] | Ki [10] | Ki [11] | Ki [12] | Ki [13] | Kd [14]
CC(C)C[C@H](NC(=O)[C@H](CCCNC(=N)N)NC(=O)[C@@H](NC(=O)[C@H](CC(=O)O)NC(=O)[C@H](CCC(N)=O)NC(=O)[C@@H](NC(=O)[C@H](CCC(=O)O)NC(=O)[C@H](CCC(=O)O)NC(=O)[C@H](CCC(=O)O)NC(=O)[C@@H](N)[C@@H](C)O)C(C)C)[C@@H](C)O)C(=O)O [CFTR10, reference compound] | 0.45 ± 0.02 µM | 1.9 ± 0.1 µM |  |  |  |  |  |  |  |  |  |  |  |  |  |  |  | 
NHERF1 PDZ1 (protein) LPRLCCLEKGPNGYGFHLHGEKGKLGQYIRLVEPGSPAEKAGLLAGDRLVEVNGENVEKETHQQVVSRIRAALNAVRLLVVDPETDE |  |  |  |  |  |  |  |  | 914 µM | 430 µM | > 5000 µM | 19.3 µM | 24.5 µM | > 5000 µM | 0.45 µM | 245 µM | > 5000 µM | > 1000 µM
NHERF2 PDZ2 (protein) LRPRLCHLRKGPQGYGFNLHSDKSRPGQYIRSVDPGSPAARSGLRAQDRLIEVNGQNVEGLRHAEVVASIKAREDEARLLVVDPETD |  |  |  |  |  |  |  |  | 109 µM | 246 µM | > 3000 µM | 10 µM | 19.8 µM | > 5000 µM | 0.1 µM | 166 µM | 433 µM | > 1000 µM

Results, then the molecule that gave them:

Ki ([1]; SD) | Ki ([2]; SD) | Ki ([3]; SD) | Ki ([4]; SD) | Ki [3] | Ki [4] | Ki [1] | Ki [2] | Ki [5] | Ki [6] | Ki [7] | Ki [8] | Ki [9] | Ki [10] | Ki [11] | Ki [12] | Ki [13] | Kd [14] | Molecule
24.5 ± 1.9 µM | 130 ± 48 µM | 19.8 ± 2.7 µM | 38.6 ± 7.7 µM |  |  |  |  |  |  |  |  |  |  |  |  |  |  | CSCC[C@H](NC(=O)[C@H](CC(C)C)NC(=O)CNC(=O)[C@H](CC(N)=O)NC(=O)[C@H](C)N)C(=O)N[C@@H](CCC(N)=O)C(=O)N[C@H](C(=O)N[C@@H](CO)C(=O)N[C@@H](CCCCN)C(=O)N[C@@H](CC(C)C)C(=O)O)[C@@H](C)O [SSR5_10, reference compound]
 |  |  |  | > 3000 µM | > 5000 µM | > 5000 µM | > 5000 µM |  |  |  |  |  |  |  |  |  |  | CC[C@H](C)[C@H](NC(=O)[C@@H](NC(=O)[C@H](CO)NC(=O)[C@@H](NC(=O)[C@@H]1CCCN1C(=O)[C@H](Cc1c[nH]c2ccccc12)NC(=O)[C@H](CCCNC(=N)N)NC(=O)[C@H](CO)NC(=O)[C@H](CC(N)=O)NC(=O)[C@H](C)N)[C@@H](C)O)[C@@H](C)CC)C(=O)O [iCAL36_10]
 |  | 433 ± 154 µM | 516 ± 183 µM |  |  | > 5000 µM | > 5000 µM |  |  |  |  |  |  |  |  |  |  | SRWPTSII [iCAL36_8]
 |  |  |  |  |  |  |  | 806 µM | 496 µM | > 5000 µM | 31.7 µM | 38.6 µM | > 5000 µM | 1.1 µM | 245 µM | 516 µM | > 1000 µM | NHERF2 PDZ1 (protein) RPRLCRLVRGEQGYGFHLHGEKGRRGQFIRRVEPGSPAEAAALRAGDRLVEVNGVNVEGETHHQVVQRIKAVEGQTRLLVVDQETD
 |  |  |  |  |  |  |  | 1700 µM | > 5000 µM | > 5000 µM | 50.2 µM | 130 µM | > 5000 µM | 1.9 µM | 2400 µM | > 5000 µM | > 1000 µM | NHERF1 PDZ2 (protein) RPRLCTMKKGPSGYGFNLHSDKSKPGQFIRSVDPDSPAEASGLRAQDRIVEVNGVCMEGKQHGDVVSAIRAGGDETKLLVVDRETDE
